Paper PMC6620028 (Cancer cell, 2019)
Blank lines part the entries; values can stand above or below the compound they belong to.

Key:
[1] = system: normal hematopoietic cells; test: Effect on normal hematopoietic cells; settings: 72 hr
[2] = system: AML and other cancers; settings: early phase clinical trials against AML and other cancers, ref Arrillaga-Romany et al., 2017, Kline et al., 2016, Stein et al.; cited from earlier work
[3] = system: OCI-AML2, OCI-AML3, TEX, Z138, HCT-116, HeLa, OC316, SUM159 cells; test: Growth and viability of leukemia, lymphoma and solid tumor cell lines; type: cell-based, human; settings: 72 hr
[4] = biological target: T1, human ClpP (recombinant WT) (Homo sapiens, UniProt Q16740); test: ClpP FITC-casein degradation, cell-free fluorescence assay; type: biochemical; settings: positive cooperativity
T1 sequence (Q16740 57-277): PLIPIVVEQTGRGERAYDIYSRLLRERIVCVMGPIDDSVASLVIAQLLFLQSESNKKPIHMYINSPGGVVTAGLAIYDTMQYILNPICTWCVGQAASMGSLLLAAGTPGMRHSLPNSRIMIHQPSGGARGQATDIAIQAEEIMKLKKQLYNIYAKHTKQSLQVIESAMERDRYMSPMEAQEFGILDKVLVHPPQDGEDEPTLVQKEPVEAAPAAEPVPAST

[5] = biological target: T1, human ClpP (recombinant WT); test: ClpP AC-WLA-AMC fluorogenic peptide cleavage assay; type: biochemical; settings: read-out: EC50, ClpP cleavage of AC-WLA-AMC; without ClpX
[6] = system: CLPP-/- T-REx HEK293 cells; test: Alamar blue viability, CLPP-/- T-REx HEK293; type: cell-based, human; settings: T-REx HEK293, 72 hr
[7] = system: CLPP+/+ T-REx HEK293 cells; test: Alamar blue viability, CLPP+/+ T-REx HEK293; type: cell-based, human; settings: T-REx HEK293, 72 hr
[8] = system: ONC201-resistant Z138 cells (ONC-R Z138); test: Growth and viability, ONC201-resistant Z138; type: cell-based, human; settings: ONC-R Z138 compared with parental Z138
[9] = system: primary AML patient samples; test: Apoptosis in primary AML patient samples; type: cell-based, human; settings: 72 hr; including high risk cytogenetics and molecular mutations
[10] = biological target: endogenous ClpP in OCI-AML2 (Homo sapiens, UniProt Q16740); test: Cellular thermal shift assay; type: cell-based; settings: at concentrations associated with activation in the enzymatic assays
Sequence of endogenous ClpP in OCI-AML2 (Q16740 57-277): as above

[11] = biological target: recombinant D190A ClpP (Homo sapiens, UniProt Q16740, D190A); test: D190A ClpP enzymatic assays; type: biochemical; settings: peptide or protein substrates
Sequence of recombinant D190A ClpP (Q16740 57-277 D190A): as the sequence (Q16740 57-277) above, with D134A counted along it

[12] = biological target: ClpP (Homo sapiens, UniProt Q16740); test: Gel-based α-casein degradation assay; type: biochemical; settings: 3 hr, without ClpX
Sequence of ClpP (Q16740 57-277): as the sequence (Q16740 57-277) above

[13] = biological target: T1, human ClpP (recombinant WT); test: ClpP Clptide fluorogenic peptide cleavage assay; type: biochemical; settings: read-out: EC50, ClpP cleavage of FAPHMALVPC (Clptide); without ClpX
[14] = biological target: T1, human ClpP (recombinant WT); test: ClpP Ac-Phe-hArg-Leu-ACC fluorogenic peptide cleavage assay; type: biochemical; settings: read-out: EC50, ClpP cleavage of Ac-Phe-hArg-Leu-ACC; without ClpX
[15] = system: Z138 cells with WT ClpP overexpression; test: Z138 xenograft with WT ClpP overexpression; type: in vivo, NSG mice; settings: ONC212 50 mg/kg every other day, oral gavage, WT ClpP group
In short: (§1)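 Female NSG mice (n = 7 per group) received two million luciferase-labelled Z138 cells transfected with a WT or D190A mutant CLPP-overexpressing vector. Engraftment was confirmed by bioluminescence imaging on day 9 post-transplantation. Test compound (50 mg/kg) or water vehicle was then given by oral gavage every other day until moribund. Tumour burden was followed weekly by IVIS luminescence until day 31, and survival was recorded.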

[16] = system: Z138 cells with D190A ClpP overexpression; test: Z138 xenograft with D190A ClpP overexpression; type: in vivo, NSG mice; settings: ONC212 50 mg/kg every other day, oral gavage; D190A ClpP group
In short: as §1

[17] = system: OCI-AML2 cells; test: Alamar blue viability assay, OCI-AML2; type: cell-based, human; settings: read-out: IC50, growth and viability, OCI-AML2, 72-hr exposure

Compound: Cc1ccccc1CN1C(=O)C2=C(CCN(Cc3ccccc3)C2)N2CCN=C12 [ONC201]
- Effect on normal hematopoietic cells [1]: had little effect
- Serious adverse events in clinical trials [2]: without serious adverse events reported yet
- IC50 values, growth and viability [3]: low micromolar

Compound: O=C1C2=C(CCN(Cc3ccccc3)C2)N2CCN=C2N1Cc1ccc(C(F)(F)F)cc1 [ONC212]
- Hill coefficient (FITC-casein data) [4]: 4.98 ± 0.47
- Effect on normal hematopoietic cells [1]: had little effect
- EC50 [5]: 180 nM
- Growth and viability of CLPP-/- cells [6]: but not CLPP^−/− cells
- Growth and viability of CLPP+/+ cells [7]: reduced the growth and viability
- Growth and viability / sensitivity of ONC201-resistant Z138 cells [8]: cross-resistant
- Apoptosis in primary AML patient samples [9]: induced apoptosis
- Binding of endogenous ClpP in cells (CETSA) [10]: bound endogenous ClpP
- Activation of proteolytic activity of D190A ClpP [11]: could not activate proteolytic activity
- Degradation of α-casein by ClpP (SDS-PAGE) [12]: induced cleavage of α-casein without the need for ClpX
- EC50 [13]: 3370 nM
- EC50 [14]: 370 nM
- IC50 values, growth and viability [3]: nanomolar range
- Tumor burden (luciferase, IVIS imaging) [15]: significantly reduced
- Median survival ([15]; vehicle 49 days): 55 days
- Tumor burden / anti-tumor activity (luciferase, IVIS imaging) [16]: no discernable anti-tumor activity

Compound: COc1cccc2c1C(=O)c1c(O)c3c(c(O)c1C2=O)C[C@@](O)(C(=O)CO)C[C@@H]3O[C@H]1C[C@H](N)[C@H](O)[C@H](C)O1 [adriamycin]
- Growth and viability / sensitivity of ONC201-resistant Z138 cells [8]: retained similar sensitivity

Compound: CC[C@]1(O)C[C@H]2CN(CCc3c([nH]c4ccccc34)[C@@](C(=O)OC)(c3cc4c(cc3OC)N(C=O)[C@H]3[C@@](O)(C(=O)OC)[C@H](OC(C)=O)[C@]5(CC)C=CCN6CC[C@]43[C@@H]65)C2)C1 [vincristine]
- Growth and viability / sensitivity of ONC201-resistant Z138 cells [8]: retained similar sensitivity

- IC50 [17]: 50000 nM
Compound: Acyldepsipeptide 1 [ADEP1]
